Measurements: ChEMBL document CHEMBL1921722, “In vitro and in vivo evaluation of select kahalalide F analogs with antitumor and antifungal activities” (Bioorg Med Chem, 2011)
Activity calls are given as the source filed them.

Tests used:
DU-145 [1] = experiment: Cytotoxicity against human DU145 cells by sulforhodamine B assay; format: functional
Outline: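 Run by the NCI Developmental Therapeutics Program on its 60-line human tumour cell panel using the standard procedure. Compounds went through a single-concentration prescreen first, and those active by NCI criteria went on to a five-concentration growth-inhibition test. GI50 is the concentration that cuts growth of treated cells to half that of untreated control cells.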

SF-295 = experiment: Cytotoxicity against human SF295 cells assessed as cell growth at 8 nM by sulforhodamine B assay relative to control; format: functional; conditions: read-out: Activity
NCI-H226 = experiment: Cytotoxicity against human NCI-H226 cells assessed as cell growth at 8 nM by sulforhodamine B assay relative to control; format: functional; conditions: read-out: Activity
Mus musculus = experiment: Acute toxicity in athymic nude mouse assessed as mortality at 12.5 mg/kg, […]; format: organism-based; design: dose 12.5 mg/kg, route intraperitoneal; conditions: in vivo, ip, 576 h
MDA-MB-231 = experiment: Antitumor activity against human MDA-MB-231 cells xenografted in mouse assessed as tumor cell killing at 4.7 mg/kg, ip qd for 4 days by MTT assay; format: functional, organism-based; design: dose 4.7 mg/kg
Outline: (§1)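 Hollow-fiber assay in mice. Tumor lines were grown in RPMI-1640 with 10% FBS and 2 mM glutamine. Cells at 2 × 10^6 cells/ml were loaded into 1 mm PVDF fibers (500,000 Da cutoff), heat-sealed at 2 cm and held 24–48 h at 37 °C, 5% CO2 before implantation. Compound was given IP. Fibers were collected the day after the fourth treatment for MTT (OD 540 nm, group means). A ≥50% cut in percent net growth versus vehicle counted as positive.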

MOLT-4 [2] = experiment: Cytotoxicity against human MOLT4 cells assessed as cell growth at 8 nM by sulforhodamine B assay relative to control; format: functional; conditions: read-out: Activity
OVCAR-3 [3] = experiment: Cytotoxicity against human OVCAR3 cells assessed as cell growth at 8 nM by sulforhodamine B assay relative to control; format: functional; conditions: read-out: Activity
SK-OV-3 = experiment: Cytotoxicity against human SKOV3 cells assessed as cell growth at 8 nM by sulforhodamine B assay relative to control; format: functional; conditions: read-out: Activity
MOLT-4 [4] = experiment: Cytotoxicity against human MOLT4 cells assessed as cell growth at 80 nM by sulforhodamine B assay relative to control; format: functional; conditions: read-out: Activity
SNB-19 [5] = experiment: Cytotoxicity against human SNB19 cells assessed as cell growth at 80 nM by sulforhodamine B assay relative to control; format: functional; conditions: read-out: Activity
M14 [6] = experiment: Cytotoxicity against human M14 cells assessed as cell growth at 80 nM by sulforhodamine B assay relative to control; format: functional; conditions: read-out: Activity
SK-MEL-2 = experiment: Cytotoxicity against human SK-MEL-2 cells assessed as cell growth at 80 nM by sulforhodamine B assay relative to control; format: functional; conditions: read-out: Activity
IGROV-1 [7] = experiment: Cytotoxicity against human IGROV1 cells assessed as cell growth at 80 nM by sulforhodamine B assay relative to control; format: functional; conditions: read-out: Activity
OVCAR-3 [8] = experiment: Cytotoxicity against human OVCAR3 cells assessed as cell growth at 80 nM by sulforhodamine B assay relative to control; format: functional; conditions: read-out: Activity
K562 = experiment: Cytotoxicity against human K562 cells assessed as cell growth at 800 nM by sulforhodamine B assay relative to control; format: functional; conditions: read-out: Activity
HOP-92 [9] = experiment: Cytotoxicity against human HOP92 cells assessed as cell growth at 800 nM by sulforhodamine B assay relative to control; format: functional; conditions: read-out: Activity
SW-620 = experiment: Cytotoxicity against human SW620 cells assessed as cell growth at 800 nM by sulforhodamine B assay relative to control; format: functional; conditions: read-out: Activity
SNB-19 [10] = experiment: Cytotoxicity against human SNB19 cells assessed as cell growth at 800 nM by sulforhodamine B assay relative to control; format: functional; conditions: read-out: Activity
SNB-75 [11] = experiment: Cytotoxicity against human SNB75 cells assessed as cell growth at 800 nM by sulforhodamine B assay relative to control; format: functional; conditions: read-out: Activity
IGROV-1 [12] = experiment: Cytotoxicity against human IGROV1 cells assessed as cell growth at 800 nM by sulforhodamine B assay relative to control; format: functional; conditions: read-out: Activity
OVCAR-3 [13] = experiment: Cytotoxicity against human OVCAR3 cells assessed as cell growth at 800 nM by sulforhodamine B assay relative to control; format: functional; conditions: read-out: Activity
ACHN = experiment: Cytotoxicity against human ACHN cells assessed as cell growth at 800 nM by sulforhodamine B assay relative to control; format: functional; conditions: read-out: Activity
Outline: (§2)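 Run at NCI in the DTP 60-cell-line human tumor panel by standard procedure. Compounds were first screened at a single concentration, then tested at five tenfold-spaced concentrations. GI50 is the concentration reducing treated-cell growth to half that of untreated controls; TGI is the concentration completely halting growth.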

HOP-92 [14] = experiment: Cytotoxicity against human HOP92 cells assessed as cell growth at 8 uM by sulforhodamine B assay relative to control; format: functional; conditions: read-out: Activity
SF-539 = experiment: Cytotoxicity against human SF539 cells assessed as cell growth at 8 uM by sulforhodamine B assay relative to control; format: functional; conditions: read-out: Activity
M14 [15] = experiment: Cytotoxicity against human M14 cells assessed as cell growth at 8 uM by sulforhodamine B assay relative to control; format: functional; conditions: read-out: Activity
RXF 393 = experiment: Cytotoxicity against human RXF393 cells assessed as cell growth at 8 uM by sulforhodamine B assay relative to control; format: functional; conditions: read-out: Activity
UO-31 = experiment: Cytotoxicity against human UO31 cells assessed as cell growth at 8 uM by sulforhodamine B assay relative to control; format: functional; conditions: read-out: Activity
DU-145 [16] = experiment: Cytotoxicity against human DU145 cells assessed as cell growth at 8 uM by sulforhodamine B assay relative to control; format: functional; conditions: read-out: Activity; outline: as §2
COLO 205 [17] = experiment: Cytotoxicity against human COLO205 cells assessed as cell growth at 80 uM by sulforhodamine B assay relative to control; format: functional; conditions: read-out: Activity; outline: as §2
SNB-75 [18] = experiment: Cytotoxicity against human SNB75 cells assessed as cell growth at 80 uM by sulforhodamine B assay relative to control; format: functional; conditions: read-out: Activity
M14 [19] = experiment: Cytotoxicity against human M14 cells assessed as cell growth at 80 uM by sulforhodamine B assay relative to control; format: functional; conditions: read-out: Activity
OVCAR-4 = experiment: Cytotoxicity against human OVCAR4 cells assessed as cell growth at 80 uM by sulforhodamine B assay relative to control; format: functional; conditions: read-out: Activity
COLO 205 [20] = experiment: Antitumor activity against human COLO205 cells xenografted in mouse assessed as tumor cell killing at 4.7 mg/kg, ip qd for 4 days by MTT assay; format: functional, organism-based; design: dose 4.7 mg/kg; outline: as §1
HL-60(TB) = experiment: Cytotoxicity against human HL-60(TB) cells by sulforhodamine B assay; format: functional
Outline: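 NCI Developmental Therapeutics Program 60-cell-line human tumor panel, standard procedure. Single-concentration prescreen first; active compounds then tested at five concentrations. GI50 is the concentration reducing growth of treated cells to half that of untreated controls.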

SF-268 = experiment: Cytotoxicity against human SF268 cells by sulforhodamine B assay; format: functional
U-251 = experiment: Cytotoxicity against human U251 cells by sulforhodamine B assay; format: functional
Outline: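 NCI Developmental Therapeutics Program 60-cell-line human tumor panel screen, run at NCI. A single-concentration pre-screen was followed by a five-concentration dose-response in 10-fold steps. GI50 is the concentration that reduces growth of treated cells to half that of untreated control cells. TGI is the concentration that completely halts growth.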

In the case of C/C=C1\NC(=O)[C@H](Cc2ccccc2)NC(=O)[C@@H](C(C)C)NC(=O)[C@@H]([C@@H](C)CC)NC(=O)[C@H](NC(=O)[C@H](NC(=O)[C@H](CCCNCc2ccc(N3CCOCC3)cc2)NC(=O)[C@H]2CCCN2C(=O)[C@H](NC(=O)[C@@H](NC(=O)[C@@H](NC(=O)[C@H](NC(=O)CCCC(C)C)C(C)C)[C@@H](C)O)C(C)C)C(C)C)[C@@H](C)CC)[C@@H](C)OC(=O)[C@H](C(C)C)NC1=O, the LC50 (DU-145 [1]) is reported as 513 nM, the GI50 (DU-145 [1]; read-out: GI50) is reported as 128 nM and the TGI (DU-145 [1]; read-out: TGI) is reported as 257 nM. The GI50 (DU-145 [1]; read-out: pGI50 (converted)) was 129 nM, the TGI (DU-145 [1]; read-out: pTGI (converted)) was 257 nM and the growth at 0.008 µM (SF-295) was 107%. The growth at 0.008 µM (NCI-H226) was 94%, the Activity (Mus musculus) was “Non-toxic” and the Activity (MDA-MB-231) was “inactive”. For the same compound, the growth at 0.008 µM (MOLT-4 [2]) was 103%, the growth at 0.008 µM (OVCAR-3 [3]) was 100% and the growth at 0.008 µM (SK-OV-3) was 107%. It also gave a growth at 0.08 µM (MOLT-4 [4]) of 95%, a growth at 0.08 µM (SNB-19 [5]) of 102% and a growth at 0.08 µM (M14 [6]) of 97%. It also gave a growth at 0.08 µM (SK-MEL-2) of 101%, a growth at 0.08 µM (IGROV-1 [7]) of 106% and a growth at 0.08 µM (OVCAR-3 [8]) of 87%. It also gave a growth at 0.8 µM (K562) of 102%, a growth at 0.8 µM (HOP-92 [9]) of 79% and a growth at 0.8 µM (SW-620) of 75%. The growth at 0.8 µM (SNB-19 [10]) was 90%, the growth at 0.8 µM (SNB-75 [11]) was 54% and the growth at 0.8 µM (IGROV-1 [12]) was 55%. The growth at 0.8 µM (OVCAR-3 [13]) was 46%, the growth at 0.8 µM (ACHN) was 90% and the growth at 8 µM (HOP-92 [14]) was -2%. It also gave a growth at 8 µM (SF-539) of -89%, a growth at 8 µM (M14 [15]) of -89% and a growth at 8 µM (RXF 393) of -47%. For the same compound, the growth at 8 µM (UO-31) was -76%, the growth at 8 µM (DU-145 [16]) was -96% and the growth at 80 µM (COLO 205 [17]) was 13%. For the same compound, the growth at 80 µM (SNB-75 [18]) was -7%, the growth at 80 µM (M14 [19]) was -69% and the growth at 80 µM (OVCAR-4) was -15%. The Activity (COLO 205 [20]) was “inactive”, the GI50 (HL-60(TB)) was 1860 nM and the CC50 (HL-60(TB); read-out: pLC50 (the source's name) (converted)) was over 75900 nM. For the same compound, the TGI (HL-60(TB); read-out: pTGI (converted)) was 5250 nM, the GI50 (SF-268) was 1450 nM and the GI50 (U-251) was 1000 nM. For the same compound, the LC50 (U-251) was 3890 nM and the TGI (U-251; read-out: pTGI (converted)) was 2000 nM.
